In ChEMBL document CHEMBL1144800, “Synthesis and antimicrobial properties of monensin A esters” (2008):
Converted amounts (≈) assume the structure as drawn. The source made the active and inactive calls. No cut-off for these calls is given here.

Experiments:
Staphylococcus aureus [1] = assay: Antibacterial activity against Staphylococcus aureus NCTC 4163 after 18 hrs by serial agar dilution method; assay type: functional; conditions: NCTC 4163, 18 h
In short: (§1)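 MIC by twofold serial agar dilution in Mueller–Hinton II agar per CLSI, run only for compounds that gave an inhibition zone in disc assay. Compounds dissolved in DMSO, tested at 3.125–400 µg/ml in agar. Final inoculum 10^4 CFU/ml. […] DMSO control included.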

Bacillus cereus [2] = assay: Antibacterial activity against Bacillus cereus ATCC 11778 after 18 hrs by serial agar dilution method; assay type: functional; conditions: ATCC 11778, 18 h; in short: as §1
Staphylococcus aureus [3] = assay: Antibacterial activity against Staphylococcus aureus ATCC 29213 after 18 hrs by serial agar dilution method; assay type: functional; conditions: ATCC 29213, 18 h; in short: as §1
Escherichia coli [4] = assay: Antibacterial activity against Escherichia coli NCTC 8196 at 400 ug/disc after 18 hrs by disc diffusion assay; assay type: functional, organism-based
In short: (§2)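 Disc diffusion on Mueller–Hinton II agar per CLSI guidelines. Compound in ethanol applied to 9 mm filter paper discs at 400 µg per disc, then dried and placed on the agar surface. Growth inhibition zone diameter read after 18 h at 35 °C.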

Staphylococcus aureus [5] = assay: Antibacterial activity against Staphylococcus aureus ATCC 25923 at 400 ug/disc after 18 hrs by disc diffusion assay; assay type: functional; conditions: ATCC 25923, 18 h, read-out: IZ; in short: as §2
Micrococcus luteus [6] = assay: Antibacterial activity against Micrococcus luteus ATCC 9341 after 18 hrs by serial agar dilution method; assay type: functional; conditions: ATCC 9341, 18 h; in short: as §1
[7] = system: Staphylococcus epidermidis; assay: Antibacterial activity against Staphylococcus epidermidis ATCC 12228 after 18 hrs by serial agar dilution method; assay type: functional; conditions: ATCC 12228, 18 h; in short: as §1
Candida albicans [8] = assay: Antifungal activity against Candida albicans ATCC 90028 at 400 ug/disc after 24 hrs by disc diffusion assay; assay type: functional
In short: (§3)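 Disc diffusion on RPMI agar with 2% glucose per CLSI guidelines. Discs 9 mm filter paper, loaded from ethanol solution with 400 µg compound, dried before placing on the agar. Inhibition zone diameter read after incubation at 35 °C. Fluconazole control at 25 µg per disc.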

[9] = system: Bordetella bronchiseptica; assay: Antibacterial activity against Bordetella bronchiseptica ATCC 4617 at 400 ug/disc after 18 hrs by disc diffusion assay; assay type: functional, organism-based; in short: as §2
Enterococcus hirae [10] = assay: Antibacterial activity against Enterococcus hirae ATCC 10541 at 400 ug/disc after 18 hrs by disc diffusion assay; assay type: functional; in short: as §2
Micrococcus luteus [11] = assay: Antibacterial activity against Micrococcus luteus ATCC 9341 at 400 ug/disc after 18 hrs by disc diffusion assay; assay type: functional; conditions: ATCC 9341, 18 h, read-out: IZ; in short: as §2
Candida albicans [12] = assay: Antifungal activity against Candida albicans ATCC 10231 at 400 ug/disc after 24 hrs by disc diffusion assay; assay type: functional; in short: as §3
Micrococcus luteus [13] = assay: Antibacterial activity against Micrococcus luteus ATCC 10240 at 400 ug/disc after 18 hrs by disc diffusion assay; assay type: functional; conditions: ATCC 10240, 18 h, read-out: IZ; in short: as §2
Candida parapsilosis [14] = assay: Antifungal activity against Candida parapsilosis ATCC 22019 at 400 ug/disc after 24 hrs by disc diffusion assay; assay type: functional; in short: as §3
Proteus vulgaris = assay: Antibacterial activity against Proteus vulgaris NCTC 4635 at 400 ug/disc after 18 hrs by disc diffusion assay; assay type: functional, organism-based; in short: as §2
Bacillus subtilis [15] = assay: Antibacterial activity against Bacillus subtilis ATCC 6633 at 400 ug/disc after 18 hrs by disc diffusion assay; assay type: functional; conditions: ATCC 6633, 18 h, read-out: IZ; in short: as §2
Pseudomonas aeruginosa [16] = assay: Antibacterial activity against Pseudomonas aeruginosa ATCC 15442 at 400 ug/disc after 18 hrs by disc diffusion assay; assay type: functional, organism-based; in short: as §2
Pseudomonas aeruginosa [17] = assay: Antibacterial activity against Pseudomonas aeruginosa ATCC 27853 at 400 ug/disc after 18 hrs by disc diffusion assay; assay type: functional, organism-based; in short: as §2
Staphylococcus aureus [18] = assay: Antibacterial activity against Staphylococcus aureus ATCC 6538 after 18 hrs by serial agar dilution method; assay type: functional; conditions: ATCC 6538, 18 h; in short: as §1
Staphylococcus aureus [19] = assay: Antibacterial activity against Staphylococcus aureus ATCC 6538 at 400 ug/disc after 18 hrs by disc diffusion assay; assay type: functional; conditions: ATCC 6538, 18 h, read-out: IZ; in short: as §2
Staphylococcus aureus [20] = assay: Antibacterial activity against Staphylococcus aureus NCTC 4163 at 400 ug/disc after 18 hrs by disc diffusion assay; assay type: functional; conditions: NCTC 4163, 18 h, read-out: IZ; in short: as §2
Enterococcus hirae [21] = assay: Antibacterial activity against Enterococcus hirae ATCC 10541 after 18 hrs by serial agar dilution method; assay type: functional; conditions: ATCC 10541, 18 h
In short: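 Twofold serial agar dilution MIC in Mueller–Hinton II agar (CLSI), run only for compounds that gave an inhibition zone in disc assay. DMSO solutions tested at 3.125–400 µg/ml in agar. Final inoculum 10^5 CFU/ml. Read after 18 h at 35 °C. DMSO control included.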

[22] = system: Staphylococcus epidermidis; assay: Antibacterial activity against Staphylococcus epidermidis ATCC 12228 at 400 ug/disc after 18 hrs by disc diffusion assay; assay type: functional; conditions: ATCC 12228, 18 h, read-out: IZ; in short: as §2
Staphylococcus aureus [23] = assay: Antibacterial activity against Staphylococcus aureus ATCC 25923 after 18 hrs by serial agar dilution method; assay type: functional; conditions: ATCC 25923, 18 h; in short: as §1
Bacillus cereus [24] = assay: Antibacterial activity against Bacillus cereus ATCC 11778 at 400 ug/disc after 18 hrs by disc diffusion assay; assay type: functional; conditions: ATCC 11778, 18 h, read-out: IZ; in short: as §2
Pseudomonas aeruginosa [25] = assay: Antibacterial activity against Pseudomonas aeruginosa NCTC 6749 at 400 ug/disc after 18 hrs by disc diffusion assay; assay type: functional, organism-based; in short: as §2
Escherichia coli [26] = assay: Antibacterial activity against Escherichia coli ATCC 25922 at 400 ug/disc after 18 hrs by disc diffusion assay; assay type: functional, organism-based; in short: as §2
Micrococcus luteus [27] = assay: Antibacterial activity against Micrococcus luteus ATCC 10240 after 18 hrs by serial agar dilution method; assay type: functional; conditions: ATCC 10240, 18 h; in short: as §1
Bacillus subtilis [28] = assay: Antibacterial activity against Bacillus subtilis ATCC 6633 after 18 hrs by serial agar dilution method; assay type: functional; conditions: ATCC 6633, 18 h; in short: as §1
Staphylococcus aureus [29] = assay: Antibacterial activity against Staphylococcus aureus ATCC 29213 at 400 ug/disc after 18 hrs by disc diffusion assay; assay type: functional; conditions: ATCC 29213, 18 h, read-out: IZ; in short: as §2
Escherichia coli [30] = assay: Antibacterial activity against Escherichia coli ATCC 10538 at 400 ug/disc after 18 hrs by disc diffusion assay; assay type: functional, organism-based; in short: as §2
Candida parapsilosis [31] = assay: Antifungal activity against Candida parapsilosis ATCC 22019 after 24 hrs by serial agar dilution method; assay type: functional; conditions: Lodderomyces parapsilosis, ATCC 22019, 24 h
In short: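 Twofold serial agar dilution per CLSI on RPMI agar with 2% glucose. Agents were dissolved in DMSO and tested at 3.125–400 µg/ml in the solid medium, with a DMSO control. Final inoculum was 10^4 CFU/mL.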

Candida albicans [32] = assay: Antifungal activity against Candida albicans ATCC 10231 after 24 hrs by serial agar dilution method; assay type: functional; conditions: ATCC 10231, 24 h
In short: (§4)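 Yeast MIC by twofold serial agar dilution on RPMI agar with 2% glucose (CLSI), run only for compounds that gave an inhibition zone in disc assay. Compounds in DMSO, 3.125–400 µg/ml in agar. Final inoculum 10^4 CFU/ml. […] Fluconazole and DMSO controls included.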

Candida albicans [33] = assay: Antifungal activity against Candida albicans ATCC 90028 after 24 hrs by serial agar dilution method; assay type: functional; conditions: ATCC 90028, 24 h; in short: as §4

| MIC (Staphylococcus aureus [1]) | MIC (Bacillus cereus [2]) | MIC (Staphylococcus aureus [3]) | MIC (Micrococcus luteus [6]) | MIC [7] | MIC (Staphylococcus aureus [18]) | MIC (Enterococcus hirae [21]) | MIC (Staphylococcus aureus [23]) | Compound | Activity (Escherichia coli [4]) | zone of inhibition at 400 µg/disc (Staphylococcus aureus [5]) | Activity [9] | zone of inhibition at 400 µg/disc (Micrococcus luteus [11]) | zone of inhibition at 400 µg/disc (Micrococcus luteus [13]) | Activity (Proteus vulgaris) | zone of inhibition at 400 µg/disc (Bacillus subtilis [15]) | Activity (Pseudomonas aeruginosa [16]) | Activity (Pseudomonas aeruginosa [17]) | zone of inhibition at 400 µg/disc (Staphylococcus aureus [19]) | zone of inhibition at 400 µg/disc (Staphylococcus aureus [20]) | zone of inhibition at 400 µg/disc [22] | also measured |
| --- | --- | --- | --- | --- | --- | --- | --- | --- | --- | --- | --- | --- | --- | --- | --- | --- | --- | --- | --- | --- | --- |
| 100 µg/mL (≈ 122 µM) | 50 µg/mL (≈ 61.2 µM) | 50 µg/mL (≈ 61.2 µM) | 200 µg/mL (≈ 245 µM) | 100 µg/mL (≈ 122 µM) | 100 µg/mL (≈ 122 µM) | > 400 µg/mL | 50 µg/mL (≈ 61.2 µM) | CC[C@@]1([C@@H]2O[C@@H]([C@H]3O[C@@](O)(CO)[C@H](C)C[C@@H]3C)C[C@@H]2C)CC[C@H]([C@]2(C)CC[C@]3(C[C@H](O)[C@@H](C)[C@@H]([C@@H](C)[C@@H](OC)[C@H](C)C(=O)OCCOCCOCCOC)O3)O2)O1 | inactive | 19 mm | inactive | 11 mm | 13 mm | inactive | 20 mm | inactive | inactive | 17 mm | 19 mm | 13 mm | Activity (Candida albicans [8]): inactive; Activity (Enterococcus hirae [10]): inactive; Activity (Candida albicans [12]): inactive; Activity (Candida parapsilosis [14]): inactive; zone of inhibition at 400 µg/disc (Bacillus cereus [24]): 19 mm; Activity (Pseudomonas aeruginosa [25]): inactive; Activity (Escherichia coli [26]): inactive; MIC (Micrococcus luteus [27]): 50 µg/mL (≈ 61.2 µM); MIC (Bacillus subtilis [28]): 25 µg/mL (≈ 30.6 µM); zone of inhibition at 400 µg/disc (Staphylococcus aureus [29]): 17 mm; Activity (Escherichia coli [30]): inactive |
| 12.5 µg/mL (≈ 15.9 µM) | 6.25 µg/mL (≈ 7.97 µM) | 6.25 µg/mL (≈ 7.97 µM) | 25 µg/mL (≈ 31.9 µM) | 12.5 µg/mL (≈ 15.9 µM) | 12.5 µg/mL (≈ 15.9 µM) | 50 µg/mL (≈ 63.8 µM) | 6.25 µg/mL (≈ 7.97 µM) | CC[C@@]1([C@@H]2O[C@@H]([C@H]3O[C@@](O)(CO)[C@H](C)C[C@@H]3C)C[C@@H]2C)CC[C@H]([C@]2(C)CC[C@]3(C[C@H](O)[C@@H](C)[C@@H]([C@@H](C)[C@@H](OC)[C@H](C)C(=O)OCCN4CCOCC4)O3)O2)O1 | inactive | 20 mm | inactive | 22 mm | 18 mm | inactive | 27 mm | inactive | inactive | 23 mm | 23 mm | 24 mm | MIC (Candida parapsilosis [31]): 400 µg/mL (≈ 510 µM); zone of inhibition at 400 µg/disc (Candida albicans [8]; ATCC 90028, 24 h, read-out: IZ): 17 mm; MIC (Candida albicans [32]): 200 µg/mL (≈ 255 µM); zone of inhibition at 400 µg/disc (Enterococcus hirae [10]; ATCC 10541, 18 h, read-out: IZ): 13 mm; zone of inhibition at 400 µg/disc (Candida albicans [12]; ATCC 10231, 24 h, read-out: IZ): 18 mm; zone of inhibition at 400 µg/disc (Candida parapsilosis [14]; Lodderomyces parapsilosis, ATCC 22019, 24 h, read-out: IZ): 14 mm; MIC (Candida albicans [33]): 200 µg/mL (≈ 255 µM); zone of inhibition at 400 µg/disc (Bacillus cereus [24]): 25 mm; Activity (Pseudomonas aeruginosa [25]): inactive; Activity (Escherichia coli [26]): inactive; MIC (Micrococcus luteus [27]): 12.5 µg/mL (≈ 15.9 µM); MIC (Bacillus subtilis [28]): 6.25 µg/mL (≈ 7.97 µM); zone of inhibition at 400 µg/disc (Staphylococcus aureus [29]): 25 mm; Activity (Escherichia coli [30]): inactive |
